Our source for the Activity and MIC values is ChEMBL document CHEMBL3272276, “Synthesis and antimicrobial evaluation of substituted 5,6-dihydro-5-nitrouracils” (1976).

Each structure is given as a SMILES string. ≈ marks a conversion by molar mass, not a printed value. Calls of active or inactive are those of the source.

Test [1] relates to Pseudomonas aeruginosa. Put plainly: Antimicrobial activity against Pseudomonas aeruginosa clinical isolate up to 0.4 umol/ml after 24 hrs by broth dilution assay. The format is functional, organism-based. A digest of the protocol:
(§1)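 Clinical isolate tested by broth dilution in chemically defined medium. Serial dilutions span 0.4 to 0.005 μmol/ml. Incubation is 24 h at 35°. MIC is taken as the highest dilution of compound that prevents visible growth.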

In test [2] the test system is Staphylococcus aureus. Put plainly: Antimicrobial activity against Staphylococcus aureus clinical isolate up to 0.4 umol/ml after 24 hrs by broth dilution assay. The format is functional, organism-based. A digest of the protocol: as §1
In general terms: In broth dilution the organism is exposed to a series of concentrations in liquid medium.

The test system of test [3] is Escherichia coli. Nature of the test: Antimicrobial activity against Escherichia coli clinical isolate up to at 0.4 umol/ml after 24 hrs by broth dilution assay. The format is functional, organism-based. A digest of the protocol: as §1
In test [4] the test system is Pseudomonas aeruginosa. Put plainly: Antimicrobial activity against Pseudomonas aeruginosa clinical isolate after 24 hrs by broth dilution assay. The format is functional. A digest of the protocol:
(§2)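 Clinical isolates were tested by broth dilution using serial dilutions in chemically defined medium over 0.4 to 0.005 µmol/ml. Plates were incubated for 24 h at 35°. MIC was taken as the highest dilution that prevented visible growth.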

Test [5] deals with Staphylococcus aureus. Put plainly: Antimicrobial activity against Staphylococcus aureus clinical isolate after 24 hrs by broth dilution assay. The format is functional. Put shortly:
as §2

In test [6] the test system is Escherichia coli. Nature of the test: Antimicrobial activity against Escherichia coli clinical isolate after 24 hrs by broth dilution assay. The format is functional. Put shortly:
as §2

For test [7], the system named is Trichophyton mentagrophytes. Nature of the test: Antifungal activity against Trichophyton mentagrophytes clinical isolate at 0.4 umol/ml after 48 hrs by broth dilution assay. Format: functional, organism-based. A digest of the protocol:
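The clinical dermatophyte isolate was tested by broth dilution using serial dilutions in chemically defined medium over 0.4 to 0.005 µmol/ml. Inhibition was read after 48 h at 30°. MIC was the highest dilution with no visible growth.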

Test [8] deals with Candida albicans. Nature of the test: Antifungal activity against Candida albicans clinical isolate at 0.4 umol/ml after 24 hrs by broth dilution assay. Format: functional, organism-based. Put shortly: as §2

As for `Cc1[nH]c(=O)[nH]c(=O)c1[N+](=O)[O-]`, the outcome in test [1], in test [2] and in test [3] was inactive.

Regarding `O=c1[nH]c(=O)n(-c2ccc([N+](=O)[O-])cc2)cc1[N+](=O)[O-]`, the outcome in test [1], in test [2] and in test [3] was inactive.

Take `[N-]=[N+]=C1C=NC(=O)NC1=O`: the MIC (in general, the smallest concentration in the dilution series that meets the test's criterion for growth inhibition) worked out at 40 µM (≈ 5.52 µg/mL) in test [4], 10 µM (≈ 1.38 µg/mL) in test [5] and 20 µM (≈ 2.76 µg/mL) in test [6]. The result in test [7] and in test [8] was inactive.

Consider `CCOC(=O)[C@H]1O[C@@H](N2CC([N+](=O)[O-])C(=O)NC2=O)[C@H](O)[C@@H]1O` (stereo partly specified), for which the outcome in test [1], in test [2] and in test [3] was inactive.

In the case of `CCOC(=O)[C@H]1O[C@@H](n2cc([N+](=O)[O-])c(=O)[nH]c2=O)[C@H](O)[C@@H]1O`, the result in test [1], in test [2] and in test [3] was inactive.

Turning to `O=C1NC(=O)N(c2ccc([N+](=O)[O-])cc2)CC1[N+](=O)[O-]` (stereo unspecified), the outcome in test [1], in test [2] and in test [3] was inactive.

Consider `O=C1NCC([N+](=O)[O-])C(=O)N1` (stereo unspecified), for which the outcome in test [1], in test [2] and in test [3] was inactive.

As for `[N-]=[N+]=C1C(=O)NC(=O)NC1O` (stereo unspecified), the MIC in test [4] is 20 µM (≈ 3.12 µg/mL); in test [5] it was 20 µM (≈ 3.12 µg/mL); in test [6], 10 µM (≈ 1.56 µg/mL). Moreover, the result in test [7] and in test [8] was inactive.

Turning to `CC1NC(=O)NC(=O)C1[N+](=O)[O-]` (stereo unspecified), the result in test [1], in test [2] and in test [3] was inactive.
